A selection: hits, their analogues and other compounds. The true share with any hit is near 1.5%.
EP2 mod: modulators of human EP2 prostaglandin E2 receptor | P43116 | induction, % at 25 µM | EP2-expressing cells, cAMP HTRF FRET, PGE2 co-stimulation | 0.83% of 260,000 active;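 active means compounds whose cAMP rise, as percent of the full-agonist control response, exceeds 60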;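 further: rat C6 glioma line stably carrying human EP2 under a CMV promoter; the protocol text gives 20 µM as final concentration; 100% = response of wells given 1 µM PGE2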
ABCB1 block: human ABCB1 inhibition, ABCG2 as counter-screen; P08183; CCRF-Adr cells, JC-1 efflux, flow cytometry; inhibition, % at 6.6 µM; 0.067% of 190,000 active; AID 1326; in the data active means inhibition above about 40%;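 further: 0% = vehicle and 100% = reference inhibitor; higher value means more JC-1 retained so stronger ABCB1 efflux block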
RBBP9 inh: human RBBP9 hydrolase inhibition | O75884 | recombinant RBBP9, FP-Rh probe fluorescence polarization | inhibition, % at 7.94 µM | 0.2% of 220,000 active | AID 1515;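 active means inhibition above the campaign mean of all tested compounds plus 3 SD, cut at about 14% in these data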;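 further: plate controls were DMSO wells with RBBP9 for no effect and wells lacking RBBP9 protein for full effect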
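Test system – recombinant human RBBP9 · Input – RBBP9 2.5 µM in dispensing solution, pre-mixing · Medium – Tris buffer pH 8.0, NaCl, Pluronic · Schedule – preincubation 30 min plus labeling 45 min at 25 °C · Measured by – fluorescence polarization · Measure – % inhibition · Controls – DMSO and no-protein wells · Replicates – one well per compound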
ABCG2 inh: inhibitors of human ABCG2 transporter, ABCB1 counter-screen | AID 1325 | IgMXP3 cells, JC-1 efflux, flow cytometry | inhibition, % at 6.6 µM | 0.1% of 190,000 active;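 active means inhibition above 80%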;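 further: 0% = DMSO and 100% = nicardipine control wells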
Target sequence (Q9UNQ0 whole entry, looked up): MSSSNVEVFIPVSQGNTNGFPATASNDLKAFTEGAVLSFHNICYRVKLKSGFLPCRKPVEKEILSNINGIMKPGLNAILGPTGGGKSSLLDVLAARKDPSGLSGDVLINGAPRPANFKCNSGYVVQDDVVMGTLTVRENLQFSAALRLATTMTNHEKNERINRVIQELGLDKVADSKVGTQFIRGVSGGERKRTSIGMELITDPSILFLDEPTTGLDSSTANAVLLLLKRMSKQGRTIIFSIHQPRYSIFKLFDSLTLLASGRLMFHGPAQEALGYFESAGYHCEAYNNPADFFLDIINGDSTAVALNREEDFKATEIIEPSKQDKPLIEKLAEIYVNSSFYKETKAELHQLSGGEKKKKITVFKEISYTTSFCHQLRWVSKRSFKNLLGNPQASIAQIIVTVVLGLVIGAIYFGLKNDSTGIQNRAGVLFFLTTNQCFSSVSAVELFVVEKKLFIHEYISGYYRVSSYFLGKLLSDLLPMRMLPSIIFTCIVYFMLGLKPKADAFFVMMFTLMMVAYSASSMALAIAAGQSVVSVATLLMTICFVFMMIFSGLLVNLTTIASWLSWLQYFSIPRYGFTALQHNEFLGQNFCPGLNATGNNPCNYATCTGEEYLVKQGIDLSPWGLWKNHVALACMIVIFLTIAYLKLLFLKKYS
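System: two drug-resistant human cell lines, ABCG2 and ABCB1; controls: nicardipine high and DMSO low controls; times: 10 min exposure at 25 °C with rotation, no wash; detection: flow cytometry of retained JC-1 fluorescence; read-out basis: percent efflux inhibition, scaled nicardipine 100% to DMSO 0%; doses: one concentration, 6.6 µM final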
PGE2 EP2 inh: blocks the human prostaglandin E2 receptor EP2; C6 glioma cells expressing human EP2, cAMP TR-FRET; cells stimulated with saturating PGE2; inhibition, % at 25 µM; P43116; 0.52% of 260,000 active;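 active means percent inhibition above 40 after rounding to a whole number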;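 further: rat C6 glioma host cells with rolipram phosphodiesterase inhibitor present; the protocol text gives 20 µM as final concentration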
RBBP9 confirm: human RBBP9 inhibition, confirmation. shares compounds with RBBP9 inh. recombinant RBBP9, FP-Rh probe fluorescence polarization. AID 1537. 36% of 410 active. inhibition, % at 7.94 µM;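 active means inhibition above the hit cutoff derived for the primary screen, cut at about 15% in these data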;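 further: 0% = RBBP9 with DMSO and 100% = wells lacking RBBP9 protein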
The depositor's hits bear a star; / = no result given.

SMILES	EP2 mod	ABCB1 block	RBBP9 inh	ABCG2 inh	PGE2 EP2 inh	RBBP9 confirm
c1ccc(-n2nnnc2CSc2nc3ccccc3o2)cc1	-44.4	/	/	/	9.2	/
Cc1ccsc1C=Nc1ccc(O)cc1	-5.1	-6.3	14.8*	-7.1	3.6	12.7
Cc1nn(C(C)C(=O)O)c(=O)c2ccccc12 (configuration not stated)	11.6	0.4	17.9*	1.7	10.5	5.1
C=CCn1c(=O)c2c(C)c(C)sc2n2c(Nc3ccc(OC)cc3)nnc12	41.9	7.2	15.6*	21.7	16.4	4.0
O=C(C1CCC1)N1CCC(c2nc3c(nnn3Cc3ccc(Cl)cc3Cl)c(=O)[nH]2)CC1	-8.9	/	/	/	6.5	/
O=C(Nc1cccc(O)c1)c1ccc(NC(=O)c2ccco2)cc1	-66.5	/	/	/	16.2	/
Oc1ccc(NC(=S)N=Nc2c(O)[nH]c3ccccc23)cc1	-56.1	-0.5	16.1*	4.8	11.3	18.6*
CN=c1scc(-c2cccs2)n1/N=C/c1ccc(O)c(O)c1O	-2.1	-0.8	32.4*	-6.6	10.3	83.1*
CCn1c(-c2ccsc2)nc2c1c(=O)[nH]c(=O)n2Cc1ccccc1	53.9	0.4	-4.5	3.9	4.8	/
COc1ccc(-n2c(Cc3cccn3C)nnc2SCC(=O)NC2CCCC2)cc1	10.5	0.9	19.0*	5.0	1.9	2.3
Cc1ccc(NCCCCO)cc1C	-17.8	0.0	17.4*	0.2	9.7	6.7
CCN1/C(=C\c2ccc3cccc(C)c3[n+]2C)C=Cc2cc(C)ccc21	-44.3	/	/	/	12.5	/
CCN1/C(=C/c2ccc3cc(OC)ccc3[n+]2CC)Sc2cc(NC(C)=O)ccc21	-8.8	/	/	/	17.3	/
Cc1c(Br)c(O)c(Br)c2sc(=O)oc12	-39.6	/	24.6*	/	10.0	38.0*
Cc1cc(Nc2ccccc2)c2c([N+](=O)[O-])cc(C)c(C)c2n1	46.5	0.3	-7.3	38.7	8.8	/
CC(=O)Nc1ccc(C(O)CN2CCC(O)(c3ccccc3C)CC2)cc1 (configuration not stated)	-31.4	/	/	/	4.3	/
CN(C)c1ccc(CN(Cc2cnc(N(C)C)nc2)C2CC(C)(C)NC(C)(C)C2)cc1	-16.0	/	/	/	7.0	/
COc1cc(/C=C/c2ccc3c([N+](=O)[O-])cccc3n2)ccc1OCC(=O)O	44.4	/	-9.1	/	2.2	/
N#CCc1cnc2ccccc2n1	-1.3	/	16.4*	/	10.6	1.7
Cc1nc2cc(NCc3nc4ccccc4n3Cc3ccccc3)ccc2n1C	-7.8	0.6	-3.9	0.8	/	/
CCCC(CCC)C(=O)Nc1c[nH]c(=O)[nH]c1=O	29.7	-0.1	16.7*	-0.9	6.2	5.6
CCOc1cc(CN2CCc3c(nc(N4CC(C)OC(C)C4)[nH]c3=O)C2)ccc1OC (configuration not stated)	5.2	/	/	/	/	/
CN(C)CCNC(=O)CN1N=C(C(C)(C)C)Cn2c(cc3sccc32)C1=O	-53.0	/	/	/	9.3	/
CC(C)C(=O)N(c1cc2sc(=O)oc2c2ccccc12)S(=O)(=O)c1cccs1	52.2	-0.5	32.0*	-4.3	5.2	11.4
Cc1cc2cccc(C)c2nc1SCC(=O)N1CCOCC1	-37.5	/	/	/	10.3	/
SMILES	EP2 mod	ABCB1 block	RBBP9 inh	ABCG2 inh	PGE2 EP2 inh	RBBP9 confirm
CC(=O)Nc1ccc(OCC[n+]2cccc(C(N)=O)c2)cc1	8.7	0.4	14.4*	1.5	5.8	8.2
c1ccc(CCN2CNc3nc4ccccc4n3C2)cc1	50.5	/	/	/	13.6	/
Oc1ccc(NC(=S)N=Nc2c(O)[nH]c3ccc(Br)cc23)cc1	-116.6	-1.2	53.0*	-2.7	46.4*	22.3*
CN=c1scc(-c2cccs2)n1/N=C/c1ccccc1O	-62.9	-0.7	4.1	-10.6	7.2	/
Cc1cccc(C2(O)CCN(C(=O)c3cnc(C(C)(C)C)nc3)CC2)c1	-49.5	/	/	/	8.0	/
CN1CCN(c2oc(-c3ccco3)nc2S(=O)(=O)c2ccccc2)CC1	-3.0	-0.1	-5.5	-0.4	15.3	/
Cc1cccc(OCCCC(=O)Nc2ccc(N(C)C)cc2)c1	-90.3	-0.3	18.1*	2.5	5.4	26.3*
O=c1oc2c(-c3ccc([N+](=O)[O-])cc3)cc(O)cc2s1	-54.0	/	43.2*	/	8.6	8.5
Nc1nc(SCC(=O)N2CCCCCC2)[nH]c(=O)c1NC(=O)c1ccco1	17.2	0.2	14.9*	2.9	11.2	63.6*
N#C/C(=C\N1CCN(Cc2ccc3c(c2)OCO3)CC1)c1nc2ccccc2s1	-5.3	13.3	-1.8	15.8	7.6	/
CC(CC(=O)N1C2CCC1CC(c1ccc(F)cc1)C2)n1nnc2ccccc21 (configuration not stated)	-31.2	/	/	/	/	/
Cc1nn(C)cc1C(=O)Nc1ccc(Cl)cc1	-6.3	/	/	/	6.1	/
C=CCN=c1scc(-c2ccco2)n1/N=C/c1ccc(O)c(O)c1O	-37.5	/	47.9*	/	18.0	83.5*
CCc1ccc(OCC(=O)O/N=C(\N)c2cccnc2)cc1	10.6	/	15.0*	/	9.3	7.9
Cc1ccc(NC(=O)Nc2ccccc2C(=O)NCc2ccccc2)cc1	2.9	0.2	-1.9	20.6	18.1	/
O=C(Cn1nc2c3ccccc3nc(C3CC3)n2c1=O)N1CCOc2ccccc21	-4.0	/	/	/	/	/
CO/N=C/C(=N\Nc1ccc(C)cc1)C(=O)c1ccc(OC)cc1	48.8	0.1	0.0	-1.0	16.0	/
CCCN(CC#CC(O)(c1ccccc1)c1cccnc1)CCC (configuration not stated)	9.1	1.2	22.3*	2.9	5.9	9.3
CC(=O)c1sc2nc(-c3ccco3)ccc2c1N	-16.9	/	20.9*	/	8.3	35.1*
COc1ccc2[nH]cc(CCNC(=S)NCc3ccccc3)c2c1	-90.9	/	/	/	17.8	/
Cc1cc(C)c(S(=O)(=O)Nc2cc(SCC(=O)O)c(O)c3ccccc23)cc1C	-4.0	-1.2	16.0*	-6.4	4.8	49.2*
O=C(OCC(=O)N1CCN(C(=O)c2ccco2)CC1)c1ccccc1OCc1ccc(Cl)cc1	-11.7	-2.4	20.3*	1.3	14.1	-32.1
C=CCN(CC=C)Cc1c(O)ccc2c1oc(=O)c1ccccc12	/	/	24.8*	/	41.4*	4.7
COc1cc(-c2nc3ccccn3c2/N=C/c2ccc(F)cc2)ccc1O	-28.4	0.8	15.8*	28.6	6.1	10.5
Cn1ncc(Br)c1NC(=O)CSc1ccc(Cl)cc1	-33.5	/	17.7*	/	9.3	3.3
SMILES	EP2 mod	ABCB1 block	RBBP9 inh	ABCG2 inh	PGE2 EP2 inh	RBBP9 confirm
CCc1cc(/C(Cc2csc(C)n2)=N/O)c(O)cc1O	-1.6	0.1	30.8*	0.7	10.6	22.4*
CCc1ccc(NSc2ccccc2[N+](=O)[O-])cc1	19.1	0.1	16.5*	1.4	8.3	4.7
C=CCN1C(=O)C(C)NC1=S (configuration not stated)	-11.6	/	21.8*	/	2.9	-0.7
O=C(Oc1ccc(C(=S)N2CCC(O)CC2)cc1)c1ccc(Cl)cc1	-29.2	0.9	19.7*	1.7	4.6	29.0*
Cc1cccc(N(CC(=O)NCc2ccccn2)S(C)(=O)=O)c1	1.6	/	/	/	8.7	/
Oc1ccc2c(c1)NCCO2	14.2	/	/	/	9.6	/

Screening data (PubChem)
